A selection: hits, their analogues and other compounds. The true share with any hit is near 4.5%.
Mdm2 ligase inh – Mdm2 E3 ligase (human) inhibition; cell-based MDM2 ubiquitination luciferase reporter, 2 h; 0 = plate control, 100 = twice control, blank-subtracted; actives 0.11% (n = 210,000); Q00987; signal enhancement, % at 5 µM;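 active = signal enhancement of 30% or more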;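 note: luminescence tracks abundance of the self-degrading MDM2-luciferase fusion protein; higher signal means inhibition of MDM2 E3 ligase activity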
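Test system: mammalian cells stably expressing self-ubiquitinating, self-degrading MDM2 E3–luciferase fusion; Amount: 2000 cells in each well; Medium: DMEM; Schedule: 4 h settle plus 2 h compound, 37 °C; Technique: SteadyLite luciferase luminescence after 15 min room-temperature reagent incubation; Benchmarks: plate control and blank wells.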
NF-kB expr up – NF-kB expression increase, human neuronal cells | fold change at 12.5 µM | actives 1.6% (n = 190,000) | NF-kB reporter expression; stronger effect = higher value; in the data active = fold change above about 3.3
AHR activator – activators of human aryl hydrocarbon receptor | activation, % at 5 µM | AHR-responsive luciferase reporter cells, luminescence | actives 2.5% (n = 320,000) | AID 2796; in the data active = activation above about 47%;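 note: 0% = vehicle wells and 100% = reference agonist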
PERK inh – blocks human PERK kinase | Q9NZJ5 | CHO PERK-DD fusion, SEAP luminescence translation reporter | inhibition, % at 5.6 µM | actives 0.17% (n = 220,000);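 active = inhibition above the mean inhibition of all tested compounds plus 3 SD, set separately per screening campaign, cut at about 2.9% in these data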;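 note: PERK kinase domain activated by AP20187 dimerizer at 100 nM; 0% = DMSO with dimerizer and 100% = rapamycin at 8.4 µM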
Target sequence (Q9NZJ5 whole entry, looked up, the tested form may be a part): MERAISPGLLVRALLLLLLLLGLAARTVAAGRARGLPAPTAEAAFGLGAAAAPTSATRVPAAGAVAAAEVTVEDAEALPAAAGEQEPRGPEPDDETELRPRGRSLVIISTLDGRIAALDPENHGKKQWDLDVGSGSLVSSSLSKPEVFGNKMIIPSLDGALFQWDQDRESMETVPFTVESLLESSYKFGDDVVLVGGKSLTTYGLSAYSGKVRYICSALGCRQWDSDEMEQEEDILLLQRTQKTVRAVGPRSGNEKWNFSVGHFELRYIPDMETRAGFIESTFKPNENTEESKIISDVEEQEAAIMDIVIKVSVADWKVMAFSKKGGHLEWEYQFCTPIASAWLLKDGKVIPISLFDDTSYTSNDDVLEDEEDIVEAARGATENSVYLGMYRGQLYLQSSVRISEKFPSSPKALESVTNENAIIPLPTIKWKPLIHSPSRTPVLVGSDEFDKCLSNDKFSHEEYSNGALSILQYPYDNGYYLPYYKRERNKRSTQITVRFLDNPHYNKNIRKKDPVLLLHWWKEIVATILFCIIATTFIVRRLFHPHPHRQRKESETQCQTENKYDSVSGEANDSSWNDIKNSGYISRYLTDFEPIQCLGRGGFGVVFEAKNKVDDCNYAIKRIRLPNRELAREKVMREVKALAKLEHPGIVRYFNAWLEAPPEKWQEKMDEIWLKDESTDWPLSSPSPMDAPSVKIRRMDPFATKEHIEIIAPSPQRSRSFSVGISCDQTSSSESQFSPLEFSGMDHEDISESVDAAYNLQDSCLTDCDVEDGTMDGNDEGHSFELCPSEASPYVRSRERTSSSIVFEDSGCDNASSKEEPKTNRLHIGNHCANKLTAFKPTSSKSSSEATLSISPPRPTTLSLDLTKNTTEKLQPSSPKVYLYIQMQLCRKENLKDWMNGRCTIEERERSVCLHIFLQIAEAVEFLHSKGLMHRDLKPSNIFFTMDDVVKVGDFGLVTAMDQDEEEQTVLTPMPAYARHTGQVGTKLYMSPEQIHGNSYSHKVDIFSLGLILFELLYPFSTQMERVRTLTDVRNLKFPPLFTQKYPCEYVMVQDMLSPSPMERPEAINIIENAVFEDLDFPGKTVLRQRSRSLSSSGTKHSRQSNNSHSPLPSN
STAT1 activator – activators of IFN-gamma induced STAT1 signaling. NIH 3T3 STAT1-luciferase reporter, luminescence; 100% = IFN-gamma alone, no compound. activation (% of control), % at 5.5 µM. actives 2.6% (n = 200,000). AID 932;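 active = activation above the screen-wide mean activation plus 3 SD, cut at about 130% in these data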;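 note: raw ratio to IFN-gamma control signal so 100% means no change and 0% no light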
APP 5'UTR act – APP 5'UTR luciferase reporter activation; SH-SY5Y APP 5'UTR luciferase reporter, luminescence; zero percent = DMSO vehicle wells; AID 1276; activation, % at 2 µM; actives 1% (n = 190,000);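 active = activation above a set limit, based on mean plus 3 SD of controls, cut at about 140% in these data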
Active calls of the source: *; / = no result given.

SMILES	Mdm2 ligase inh	NF-kB expr up	AHR activator	PERK inh	STAT1 activator	APP 5'UTR act
O=C(Nc1nccs1)c1ncc(Cl)c(Cl)c1Cl	/	/	47.4*	/	/	/
Cc1cccc(-c2nc(Nc3ccc(N4CCOCC4)cc3)c3ccccc3n2)c1	-3.0	0.3	56.0*	-0.7	106.6	4.9
COc1ccc(-c2nnc(N(C)C(=O)C3CCOC3)s2)cc1 (stereo unspecified)	/	2.36	-5.1	0.3	108.5	157.4*
CCOC(=O)c1c(NC(=O)Nc2ccccc2)sc(C)c1C	4.6	1.09	48.5*	-0.4	96.0	-6.4
COC(=O)c1c(C(=O)OC)c(-c2cccc(Cl)c2)n2c1CS(=O)(=O)C2	/	/	2.5	/	/	/
CCCC(=O)Nc1ccc2nn(-c3ccc(OC)cc3)nc2c1	/	/	18.2	/	/	/
COc1ccc(OC)c(-c2cc(C(=O)Nc3cccc(Cl)c3)no2)c1	-14.7	1.08	54.8*	0.8	90.8	-4.9
O=C(CC(Nc1ccc(Cl)cc1)C(=O)O)c1ccccc1 (stereo unspecified)	-19.5	2.42	0.8	0.7	146.7*	208.8*
Cc1nc(SCc2nc3ccccc3[nH]2)c2oc3ccccc3c2n1	-17.7	0.6	10.7	-0.9	99.5	19.9
CCOc1c2ccc(C(=O)NCCc3cccs3)cc2nn1CC	-7.1	3.04	6.9	0.1	143.9*	81.0
Cc1ccc([N+](=O)[O-])cc1S(=O)(=O)Nc1ccc(OCC(=O)N2CCOCC2)cc1	/	/	1.4	/	/	/
Cc1ccc(C(=O)Nc2nccs2)s1	/	/	6.5	/	/	/
Cc1nc2ccccc2cc1C(=O)Nc1ccccc1Cl	1.1	1.46	35.7	0.4	91.9	41.5
O=C(Nc1nc2c(ccc3ccccc32)s1)c1cc([N+](=O)[O-])ccc1N1CCOCC1	0.6	1.25	8.6	1.3	131.1*	20.1
Cc1ccc(NC(=O)c2cccc(-n3cnnn3)c2)cc1Cl	/	/	56.2*	/	/	/
O=C1CC(NCc2cccs2)C(=O)N1c1ccc(Cl)cc1 (stereo unspecified)	-2.4	1.04	72.5*	-0.3	100.7	2.3
Cc1cccc(-c2noc(-c3ccoc3C)n2)c1	-20.9	2.11	4.9	0.2	149.9*	105.1
CCn1cc(-c2ccccc2)c(C(=O)O)c1-c1ccc(OC)cc1	/	/	58.0*	/	/	/
COc1ccc(COC(=O)CNC(=O)C2CCCCC2)cc1F	/	/	-1.6	/	/	/
COc1cc(OC)c2c(=O)cc(-c3cccnc3)oc2c1	/	/	62.2*	1.4	/	/
O=C(Nc1ccc(NC(=O)C2CCCCC2)nc1)c1cccs1	2.5	1.9	-1.5	0.4	132.4*	49.0
O=C(c1cccc(OCc2ccccc2)c1)N1CCOCC1	6.5	1.28	2.2	0.3	105.4	-15.0
Cc1cc(NC(=S)NC(=O)CC(C)C)ccc1Br	-8.7	1.5	64.0*	0.1	128.4	17.4
O=C(Nc1ccccc1)OCCCc1ccccc1	-11.7	2.62	-0.8	0.1	139.8*	33.1
Cc1c(C(=O)N2CCOCC2)sc2nc(-c3ccccc3)cn12	-9.4	1.96	11.0	0.7	133.9*	61.2
SMILES	Mdm2 ligase inh	NF-kB expr up	AHR activator	PERK inh	STAT1 activator	APP 5'UTR act
C=CCN=c1scc(-c2ccc3c(c2)NC(=O)CO3)n1/N=C(\C)c1ccccn1	-21.3	0.75	/	-0.2	80.5	-51.6
O=C(N/N=C/c1cccc(O)c1)c1cc(C2CC2)nc2ccccc12	/	/	18.0	/	/	/
COc1ccc(-c2nc3ccccn3c2/N=C/c2ccc(OC)c(OC)c2)cc1O	-5.1	1.34	11.2	-0.3	107.8	2.5
Nc1ncc(Br)cc1N=Cc1ccccc1	16.0	4.66*	35.6	0.5	149.2*	86.3
COc1ccc(/C=N/Nc2ccc([N+](=O)[O-])cc2S(=O)(=O)N2CCN(C)CC2)cc1	-22.0	5.52*	0.6	0.5	107.1	/
CCOc1ccc(N2CC(C(=O)Nc3cc(C)on3)CC2=O)cc1 (stereo unspecified)	-14.7	1.37	76.1*	0.4	97.5	16.1
Cc1ccc(C(=O)/C=C/c2ccc3ncccc3c2)cc1	/	/	2.0	/	/	/
Oc1ccc(-c2csc(Nc3cccc4ccccc34)n2)cc1O	/	/	52.0*	/	/	/
NC(=O)N/N=C/c1ccccc1OC(=O)c1cc2ccccc2oc1=O	/	/	2.7	/	/	/
CN(C)c1ccc(C(=O)/C=C/c2ccccc2)cc1	-12.7	4.9*	5.6	0.5	138.4*	139.8*
Cc1ccc(NCC(=O)N=Nc2c(O)[nH]c3ccc([N+](=O)[O-])cc23)cc1	-4.3	/	124.5*	0.1	/	/
COc1cc(N/N=C/c2ccc(N(C)C)cc2)ncn1	-63.4	4.13*	78.7*	0.8	68.5	135.3*

Source: PubChem BioAssay
